One may read the EC50 as the concentration that produces a half-maximal response. Higher therefore signals weaker potency. By IC50 is commonly meant the point on the concentration scale where inhibition reaches its midpoint. A higher IC50 goes with weaker potency.

Molecules are shown by their SMILES. Bounds are passed on as bounds.

In test [1] the test system is CEM-SS. In words: Effective concentration against HIV-1RF induced cytopathicity in CEM-SS cells; No antiviral activity was observed at concentrations uM. It is filed as functional, cell-based, Homo sapiens. An outline of the steps:
(§1)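 CEM-SS cells (5000/well) infected with thawed HIV-1 RF stock at MOI 0.01 in the presence of serially diluted compound (as ammonium salts); 37 °C, 5% CO₂, 6 days. Supernatant assayed for RT activity, p24 and/or infectious virus; cell protection from cytopathic effect read by XTT. EC₅₀ averaged from at least two determinations; compounds tested up to […].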
A general note: Damage to the host cells serves as the signal in cytopathic effect assays.

In test [2] the test system is CEM-SS. In words: Cytotoxic concentration against mock-infected CEM-SS cells. It counts as functional, cell-based. The settings on record: Homo sapiens. An outline of the steps: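 Uninfected (mock-infected) CEM-SS cells, exponentially growing, seeded at 5000 cells/well with serially diluted compound (tested as ammonium salts) in complete medium; 37 °C, 5% CO₂, 6 days. Growth/viability by XTT assay; IC₅₀ = 50% cytotoxic concentration, averaged from at least two determinations.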

The subject of test [3] is CEM-SS. In words: Effective concentration against HIV-1RF induced cytopathicity in CEM-SS cells; No antiviral uM. It is filed as functional, cell-based, Homo sapiens. The method in brief:
as §1

For test [4], the system named is CEM-SS. In words: Effective concentration against HIV-1RF induced cytopathicity in CEM-SS cells. It counts as functional, cell-based. The settings on record: Homo sapiens. An outline of the steps:
as §1

For `CCCCCC=C(c1cc(Cl)c(O)c(C(=O)O)c1)c1cc(Cl)c(O)c(C(=O)O)c1`, the EC50 result in test [1] is on record as “Not Active”. Also, the concentration for half-maximal inhibition (IC50) in test [2] was greater than 95 µM.
Consider `CCCCCCCCCCCCCCOP(=O)(O)OCCC=C(c1cc(Cl)c(O)c(C(=O)O)c1)c1cc(Cl)c(O)c(C(=O)O)c1`, for which the EC50 result in test [3] was “Not Active”. In test [2], this molecule came in with a concentration for half-maximal inhibition (IC50) of 101 µM.
`CC(C)CCCC(C)[C@H]1CC[C@H]2[C@@H]3CCC4C[C@@H](CCC=C(c5cc(Cl)c(O)c(C(=O)O)c5)c5cc(Cl)c(O)c(C(=O)O)c5)CC[C@]4(C)[C@H]3CC[C@]12C` (some centres undefined) returned an IC50 in test [2] greater than 300 µM. The molecule further registered a 50% effective concentration (EC50) in test [4] of 3 µM.
The molecule `CCCCCCCCCCCCCCCC=C(c1cc(Cl)c(O)c(C(=O)O)c1)c1cc(Cl)c(O)c(C(=O)O)c1` came in with an IC50 in test [2] greater than 35 µM. In test [4], this molecule came in with an EC50 of 19.8 µM.
The like results for `CCCCCCCC/C=C\CCCCCCCCOP(=O)(O)OCCC=C(c1cc(Cl)c(O)c(C(=O)O)c1)c1cc(Cl)c(O)c(C(=O)O)c1` were, in that order, 61.3 µM and 49 µM.
On the same counts, the results for `CCCCCCCCCCCCCCCCCCCCCCCCCCCCCC=C(c1cc(Cl)c(O)c(C(=O)O)c1)c1cc(Cl)c(O)c(C(=O)O)c1` are greater than 220 µM and 13.1 µM.
The like results for `CCCCC/C=C\C/C=C\CCCCCCCCOP(=O)(O)OCCC=C(c1cc(Cl)c(O)c(C(=O)O)c1)c1cc(Cl)c(O)c(C(=O)O)c1` were, in that order, 86 µM and 51.8 µM.
Regarding `O=C(O)c1cc(C(=CCC23CC4CC(CC(C4)C2)C3)c2cc(Cl)c(O)c(C(=O)O)c2)cc(Cl)c1O`, the 50% effective concentration (EC50) entry in test [3] is reported as “Not Active”. In test [2], this molecule displayed an IC50 of 105 µM.
The like results for `CCCCCCCCCCCCCCCCCCOP(=O)(O)OCCC=C(c1cc(Cl)c(O)c(C(=O)O)c1)c1cc(Cl)c(O)c(C(=O)O)c1` were, in that order, “Not Active” and 74 µM.
Turning to `CCCCCCCCCC=C(c1cc(Cl)c(O)c(C(=O)O)c1)c1cc(Cl)c(O)c(C(=O)O)c1`, the IC50 in test [2] was greater than 49 µM. Besides, the concentration for a half-maximal effect (EC50) in test [4] was determined as 43.2 µM.
The like results for `O=C(O)c1cc(Cc2cc(Cl)c(O)c(C(=O)O)c2)cc(Cl)c1O` were, in that order, greater than 364 µM and 329 µM.
Turning to `CCCCCCCCCCCCCCCCOP(=O)(O)OCCC=C(c1cc(Cl)c(O)c(C(=O)O)c1)c1cc(Cl)c(O)c(C(=O)O)c1`, the EC50 result in test [3] is listed as “Not Active”. Besides, the IC50 in test [2] is 84 µM.
